As a reminder, the viability is a read-out of living cells in per cent, often relative to untreated cells. Usually inhibition stands for the relative decrease from the control value, in per cent.

Test [1] can be described thus: S. cerevisiae growth inhibition in permissive medium (OD615), pilot counter-assay for S. cerevisiae lifespan shortening project, permissive growth control (AID 705;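 active means growth inhibition above 25% in both replicates, a cutoff set 3 SD above the mean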). To be noted: OD615, 24 h, at 10 µM, active compounds read high. In short, it runs like this:
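System: engineered DeaD yeast; Medium: permissive raffinose/galactose medium; Compound dosing: 10 µM single dose, 0.25% DMSO; Incubation: 4 h cell pre-growth, 24 h exposure at 30 °C; Technique: OD at 615 nm; Evaluation: growth inhibition from lowered OD615 after 24 h.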

Test [2] is described as follows: S. cerevisiae growth inhibition in restrictive medium, OD615, pilot screen, restrictive growth control, yeast lifespan reduction project (AID 706;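 active means growth inhibition above a set limit, 3 SD over mean compound inhibition, in both replicates, cut at about 43% in these data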;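 further: modified DeaD lifespan yeast strain shifted to restrictive glucose medium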). To be noted: OD615, 48 h, at 10 µM, active compounds read high. A digest of the protocol:
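Material: modified S. cerevisiae; buffer or medium: CSMM-D glucose medium; doses: one concentration, 10 µM final, 0.25% DMSO; incubation: 48 h compound exposure at 30 °C; detection: optical density at 615 nm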

Test [3] is described as follows: doxorubicin toxicity protection in MRP-1 cells – H69AR cells, CellTiter-Glo, duplicate, MRP-1 activator project, pilot screen (AID 807).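 Further: compound pretreatment 18-22 h then 72 h combined with doxorubicin; 0% = doxorubicin alone and 100% = vehicle without doxorubicin.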 The note with it: H69AR viability with doxorubicin, CellTiter-Glo luminescence; at 10 µM; active compounds read high. In general terms: Cellular ATP, detected with luciferase, serves as a proxy for viable cell number.
Test [4] can be described thus: viability of HCT116 without oncogenic beta-catenin – human colon tumor cells, pilot screen (AID 823;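 active means cell viability at or below a set limit in both duplicate runs, the limit being the all-compound median minus 4 SD, cut at about 23% in these data, passing the limit was not always enough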;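 further: 0% = wells killed by 20 µM Hyamine and 100% = untreated DMSO cell wells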). The note with it: HCT116 beta-catenin knockout viability, CellTiter-Glo, 60 h; at 10 µM; active compounds read low.
A short description of test [5]: viability of PTEN-null HCT116 cells – cell-based, HCT116 clonal line, CellTiter-Glo, pilot screen (AID 824;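 active means viability at or below 27.92% in each of two runs, the all-compound median minus 4 SD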;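 further: 0% = 20 µM Hyamine control and 100% = vehicle cell control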). To be noted: HCT116 PTEN-deleted viability, 60 h, at 10 µM, active compounds read low.
Test [6] can be described thus: RAM pathway blockade in budding yeast – dse1pr::URA3 reporter, 5-FOA selection, pilot screen (AID 869;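 active means inhibition over a set limit, the all-compound mean plus 3 SD, in both replicate runs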;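 further: 0% = DMSO wells with no growth and 100% = 10 µM 1-NA-PP1 with full growth; RAM network block rescues cells from 5-FOA so hits raise OD615 growth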). To be noted: S. cerevisiae dse1pr::URA3 5-FOA growth, OD615, 2 d; at 10 µM; active compounds read high; strain carries analog-sensitive mutant Cbk1 kinase.
Test [7] in a line: RAM signaling pathway blockade in yeast – S. cerevisiae, Pdr1DBD-CYC8 efflux-inhibited sensitized strain, primary screen (AID 1298;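 active means RAM network inhibition above 8.4% in each of two replicates, 3 SD over the compound average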;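 further: 0% = DMSO untreated cells without growth and 100% = 10 µM 1-NA-PP1 full growth; higher means more yeast growth rescued from 5-FOA killing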). To be noted: S. cerevisiae cbk1-as DSE1-URA3 strain, 5-FOA growth OD615, 2 d; at 50 µM; active compounds read high.

SMILES strings stand for the structures. Unmarked numbers belong to inactive results. Results filed as inconclusive are left out. Calls of active or inactive are those of the source.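 How the source made its calls, unless noted: active means viability increase at or above a cutoff of the median across tested compounds plus 3 SD (cut at about 8.5% in these data, passing the limit was not always enough); inconclusive means some gains above the cutoff, reason not given; inactive means the rest.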

`CCN1CCN(C(c2cccs2)C(C)NC(=O)c2cccc(OC)c2)CC1` (configuration not stated): the growth inhibition was -2.49% in test [1] and -14.8% in test [2]. Besides, in test [3], the viability increase was -2.25%. In addition, the viability in test [4] is 103%; in test [5] it was 89.7%. The inhibition in test [6] was -0.09%. Besides, the RAM network inhibition in test [7] was -0.01%.

Consider `Cn1c(=O)c2c(nc(SCCNS(=O)(=O)c3ccccc3)n2C)n(C)c1=O`, for which the growth inhibition in test [1] is -20.6%; in test [2], -16.3%. Further, in test [3], the viability increase is -3.87%. The viability is 101% in test [4] and 99% in test [5]. For the same compound, the inhibition in test [6] is 1.46%. Also, the RAM network inhibition in test [7] is 7.66%.

`CCC1CCCCN1Cc1ccc(OC)c(OC)c1` (configuration not stated): the growth inhibition in test [1] was -7.04%; in test [2], -8.04%. Also, the viability increase in test [3] is -2.09%. Further, the viability is 87.8% in test [4] and 96.9% in test [5]. For the same compound, the inhibition in test [6] was 2.01%. For the same compound, the RAM network inhibition in test [7] is -1.61%.

With `CC(=O)NCCc1ccc(S(=O)(=O)N2CCCC2)cc1`, the figures for the growth inhibition in test [1] and in test [2] were -6.14% and 1.21%, respectively. The viability increase in test [3] is 0.04%. In addition, the viability in test [4] was 96.2%; in test [5] it was 96%. For the same compound, the inhibition in test [6] is 3.39%. Moreover, the RAM network inhibition in test [7] was 3.82%.

For the compound `O=C(NC1CCCCCC1)C1CCCN1S(=O)(=O)c1cccc2cccnc12` (configuration not stated), the growth inhibition in test [1] was -10.1%; in test [2], -8%. Moreover, the viability increase in test [3] is -0.87%. Besides, the viability was 90.9% in test [4] and 92.1% in test [5]. For the same compound, the inhibition in test [6] was 0.69%. For the same compound, the RAM network inhibition in test [7] is 3.74%.

On to `CCOC(=O)C1CCN(S(=O)(=O)c2cc(Br)cc3c2N(C(C)=O)C(C)C3)CC1` (configuration not stated), for which the growth inhibition in test [1] was -11.1%; in test [2] it was -29%. The viability increase in test [3] is 0.29%. Also, the viability in test [4] is 93.4%; in test [5], 93.2%. Moreover, in test [6], the inhibition was 1.19%. The RAM network inhibition in test [7] was 11.2%.

Take `Fc1ccc(CN2CCCCCCC2)cc1F`: the figures for the growth inhibition in test [1] and in test [2] were -3.83% and -9.1%, respectively. Further, in test [3], the viability increase is -3.13%. The viability in test [4] is 92.2%; in test [5] it was 95.7%. In addition, in test [6], the inhibition is -0.325%. Also, in test [7], the RAM network inhibition is 0.52%.

Regarding `Oc1c(C(c2cccs2)N2CCN(c3ccc(F)cc3)CC2)sc2ncnn12` (configuration not stated), the results for the growth inhibition in test [1] and in test [2] were 0.78% and -6.24%, respectively. Also, the viability increase in test [3] was 13.4% (active). The viability in test [4] was 105%; in test [5], 90.9%. For the same compound, in test [6], the inhibition is 0.495%. Also, in test [7], the RAM network inhibition is 8.63%.

For `CC(C)C(NC(=O)CN1C(=O)c2ccccc2S1(=O)=O)C(C)C`, the growth inhibition in test [1] was -10%; in test [2] it was -13%. The viability increase in test [3] is -2.05%. The viability in test [4] was 98.8%; in test [5], 94.3%. Moreover, the inhibition in test [6] is 1.4%. For the same compound, the RAM network inhibition in test [7] is -1.56%.

On to `[O-]/[N+](=C\c1ccc(OC(F)F)cc1)c1ccccc1`, for which the values for the growth inhibition in test [1] and in test [2] were -1.07% and 2.88%, respectively. Further, in test [3], the viability increase is -5.13%. For the same compound, the viability in test [4] was 88.1%; in test [5], 93.7%. Moreover, in test [6], the inhibition was 1.19%. In test [7], the RAM network inhibition is 1.08%.

In the case of `Clc1ccc(Cn2cc(/C=N/n3cnnc3)c3ccccc32)cc1`, the results for the growth inhibition in test [1] and in test [2] were 9.77% and 30.9%, respectively. For the same compound, the viability increase in test [3] was -7.71%. For the same compound, the viability is 64.5% in test [4] and 62.3% in test [5]. Also, the inhibition in test [6] is 1.48%. In addition, the RAM network inhibition in test [7] was 3%.

As for `Cc1ccc(S(=O)(=O)NCc2nc3ccccc3[nH]2)cc1`, the values for the growth inhibition in test [1] and in test [2] were -4.75% and 4.05%, respectively. Besides, in test [3], the viability increase is 1.61%. The viability is 98.7% in test [4] and 97.8% in test [5]. The inhibition in test [6] was 2.42%. In addition, the RAM network inhibition in test [7] is 1.58%.

Take `COc1ccc(C2(C(=O)NCCCN(C)C)CCOCC2)cc1`: the values for the growth inhibition in test [1] and in test [2] were -19.3% and -23.9%, respectively. The viability increase in test [3] was -0.22%. Besides, the viability in test [4] is 98.3%; in test [5], 100%. The inhibition in test [6] was 1.26%. Besides, the RAM network inhibition in test [7] was 1.69%.

On to `CCOc1ccc(-n2c(SCC(=O)NCc3ccco3)nc3c(c2=O)SCC3)cc1`, for which the growth inhibition in test [1] is -21.1%; in test [2], -19.1%. Also, the viability increase in test [3] is -3.31%. For the same compound, the viability is 95.2% in test [4] and 98.4% in test [5]. In addition, the inhibition in test [6] was 3.37%. Also, the RAM network inhibition in test [7] was 7.34%.

With `COC(=O)c1oc2ccc(Br)cc2c1NC(=O)CCCN1C(=O)c2ccccc2C1=O`, the growth inhibition is -10.3% in test [1] and -14.3% in test [2]. The viability increase in test [3] was 0.98%. In addition, the viability is 97.7% in test [4] and 98.5% in test [5]. The inhibition in test [6] was 2.69%. Moreover, the RAM network inhibition in test [7] is 7.77%.

In the case of `CCOC(=O)Cc1c(C)nc2c(-c3ccccc3)c[nH]n2c1=O`, the growth inhibition in test [1] was -9.38%; in test [2], -14.3%. Also, the viability increase in test [3] is -5.95%. In addition, the viability in test [4] was 76.8%; in test [5], 76.5%. Besides, in test [6], the inhibition is 1.96%. The RAM network inhibition in test [7] was 10.5%.

The values are drawn from PubChem BioAssay.
